SENP8 block-1 = SENP8 protease inhibitors, primary screen, biochemical, luminescence; Sentrin-specific protease 8 (Homo sapiens), Q96LD8; purified SENP8, Z-RLRGG-aminoluciferin cleavage; inhibition, % at 10 µM; 1.2% of 330,000 active; in the data active means inhibition above about 50%
Target sequence (Q96LD8 whole entry, looked up): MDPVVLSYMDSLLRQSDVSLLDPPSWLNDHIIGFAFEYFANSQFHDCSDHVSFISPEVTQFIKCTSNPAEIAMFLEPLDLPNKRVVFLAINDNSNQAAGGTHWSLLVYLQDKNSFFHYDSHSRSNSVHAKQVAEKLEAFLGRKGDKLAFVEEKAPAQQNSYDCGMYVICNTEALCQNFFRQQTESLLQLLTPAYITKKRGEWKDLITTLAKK
SENP6 inh = SENP6 protease inhibitors, primary screen, biochemical, luminescence, uHTS. Sentrin-specific protease 6 (Homo sapiens), Q9GZR1. 1.8% of 330,000 active. AID 2599, 2010. Recombinant SENP6 catalytic domain, aminoluciferin luminescence. inhibition, % at 10 µM;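 active means inhibition above about 50% at the single tested dose, limit read from the data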;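 further: plate controls were DMSO wells with enzyme for no effect and DMSO wells lacking enzyme for full effect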
SENP8 block-2 = human SENP8 protease inhibitors, primary screen, biochemical, fluorescence, Nedd8 protein substrate, uHTS; Sentrin-specific protease 8 (Homo sapiens), Q96LD8; recombinant SENP8; inhibition, % at 20 µM; 0.64% of 360,000 active; AID 602440, 2012; in the data active means inhibition mostly above about 40%, no sharp cut-off; inactive means mostly below about 27%
SENP1 FRET inh = human SENP1 catalytic domain inhibitors, primary screen, biochemical, FRET, uHTS. Sentrin-specific protease 1 (Homo sapiens), Q9P0U3. recombinant SENP1 catalytic domain, CyPet-SUMO1-YPet FRET cleavage. inhibition, % at 10 µM. 0.21% of 360,000 active;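 active means inhibition at least 30% at 10 µM, raw YFP signal under a set limit, fluorescence ratio 0.5 to 1.5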;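 further: 0% = enzyme with DMSO and 100% = no enzyme wells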
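Material – human SENP1 catalytic domain · Input – SENP1 enzyme, 20 pM final · Compound dosing – single concentration of 10 µM compound, 0.5% DMSO final · Timing – enzyme reaction for 50 min at room temperature, dark · Measured by – FRET fluorescence in CFP and YFP emission channels · Control set – no-enzyme wells low, DMSO-plus-enzyme wells high control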
SENP7 inh = SENP7 protease inhibitors, primary screen, biochemical, luminescence, uHTS | inhibition, % at 5 µM | 1.5% of 330,000 active | Sentrin-specific protease 7 (Homo sapiens), Q9BQF6 | recombinant SENP7, Z-RLRGG-aminoluciferin luminescence, 40 min;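 active means inhibition above about 50% at the single test dose, limit read from the data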;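 further: plate controls were DMSO with enzyme for no effect and no enzyme buffer wells for full effect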
Target sequence (Q9BQF6 706-1050 limits assumed): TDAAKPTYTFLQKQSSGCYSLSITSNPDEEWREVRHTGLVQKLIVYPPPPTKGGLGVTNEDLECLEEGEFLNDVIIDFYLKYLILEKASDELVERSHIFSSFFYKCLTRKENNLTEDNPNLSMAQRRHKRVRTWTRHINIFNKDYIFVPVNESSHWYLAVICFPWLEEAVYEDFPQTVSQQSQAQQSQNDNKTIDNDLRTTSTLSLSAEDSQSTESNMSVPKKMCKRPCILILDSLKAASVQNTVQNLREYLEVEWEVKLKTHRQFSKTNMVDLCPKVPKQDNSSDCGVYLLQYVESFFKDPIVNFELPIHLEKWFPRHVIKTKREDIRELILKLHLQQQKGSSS
Starred values were filed as active, the others as inactive; i = inactive; x = no result given. Hits are enriched below; roughly 2.5% of the tested compounds scored in any of these assays.

SMILES	SENP8 block-1	SENP6 inh	SENP8 block-2	SENP1 FRET inh	SENP7 inh
Nc1ccc(O)c2c1C(=O)c1ccccc1C2=O	5	4	65*	-14	3
O=C(NCCc1ccccc1)c1ccc(NS(=O)(=O)c2ccc3[nH]c(=O)[nH]c3c2)cc1	-10	-2	-11	1	-3
Cc1cccc(NC(=O)/C=C/c2ccc(Cl)cc2)n1	68*	84*	-1	4	86*
CCCCN1C[C@H](COC(=O)CCC)Oc2cccc(F)c2S1(=O)=O	x	x	0	0	x
Cc1ccc2cc(NC(=O)c3cccc(F)c3)ccc2n1	31	58*	25	-3	40
c1ccc2c(c1)CCN(c1nc3cc4c(cc3s1)OCO4)C2	94*	88*	-82	-80	96*
CC1=NN(c2ccccc2)C(=O)/C1=C/c1ccc(Cl)cc1	27	41	41*	1	50
Oc1cc(NCc2ccc(F)cc2)cc2cccnc12	10	23	-24	-2	3
CC1=NN(c2ccccc2)C(=O)/C1=C\c1cc(C)n(-c2ccccc2)c1C	-7	6	46*	5	7
COC(=O)c1cccc(-n2sc3ccccc3c2=O)c1	57*	70*	8	4	19
CC(=O)N(Cc1ccc(F)cc1)C1=C(NCCc2ccccc2)C(=O)c2ccccc2C1=O	31	48	76*	-3	30
Cn1nccc1C(=O)N/N=C/c1cccnc1	61*	-13	15	0	9
CC(=O)c1ccc(NC(=O)CSc2nnc(-c3ccco3)c(-c3ccco3)n2)cc1	9	2	45*	15	17
O=c1[nH]c(=S)[nH]c2sc3c(c12)CCCCCC3	5	10	-34	-3	-2
Cc1ccnn1CC(=O)N/N=C/c1ccc([N+](=O)[O-])s1	29	51*	23	2	22
Cc1ccc(CSc2nnc(SCC(=O)N/N=C/c3ccccc3OCC(=O)O)s2)cc1	60*	88*	18	-2	22
Oc1c(C=Nc2cccc3cccnc23)sc2ccccc12	87*	92*	x	x	74*
CC1Cc2ccccc2N1C(=O)COC(=O)CCc1nc2ccccc2c(=O)[nH]1 (stereo unspecified)	4	15	-3	-4	2
O=C(Cn1ncc(Cl)c(Cl)c1=O)Nc1ccc2c(c1)OCO2	-2	9	14	0	13
COc1ccccc1CNC(=O)CCCc1nnc2n(C)c(=O)c3sccc3n12	-10	-15	-21	-1	-13
N#C/C(=N\Nc1ccc(Cl)cc1)C(N)=S	16	33	46*	1	-32
Cc1ccc(/C=N/NC(=O)c2ccc(C(=O)N/N=C/c3ccc(C)s3)o2)s1	-4	-22	i	-21	-3
CCOc1cc(C(c2c(C)[nH][nH]c2=O)c2c(C)[nH][nH]c2=O)ccc1OCc1ccc([N+](=O)[O-])cc1	-1	7	37*	2	9
c1ccc(NCc2nc3ccccc3n2CCOc2ccccc2)cc1	48	66*	11	1	33
O=C1S/C(=C\c2ccc(O)c([N+](=O)[O-])c2)C(=O)N1c1ccccc1Cl	-8	-8	28	3	-9
SMILES	SENP8 block-1	SENP6 inh	SENP8 block-2	SENP1 FRET inh	SENP7 inh
CCOC(=O)CCSc1nc(C)cc(C(F)(F)F)c1C#N	-5	-5	-28	76*	-13
COc1ccc(OC)c(N(CC(=O)NCCSCc2ccc(C)cc2)S(C)(=O)=O)c1	4	-19	16	-1	14
Cn1cccc1C(=O)/C(C#N)=C/c1ccc(F)cc1	-1	15	10	14	0
Cc1sc2nc(COC(=O)CNC(=O)c3ccc(C(C)(C)C)cc3)[nH]c(=O)c2c1C	-17	-15	-10	2	-9
COc1cccc(CNc2ncc(Br)cc2Br)c1O	-6	-14	40*	-3	-8
O=C(Nc1ccccc1Cl)c1ccc(C(=O)Nc2ccccc2Cl)cc1	x	x	-104	0	x
N/C(=N\N=C\c1ccc(O)c(O)c1)c1nonc1N	96*	99*	15	-11	99*
CC(=O)c1cc2cccc(OC3(C)CCN(Cc4ccc(-c5ccccn5)cc4)C3)c2o1 (stereo unspecified)	x	x	12	0	x
O=C1NC[C@H](CCCCN2C[C@H](Cc3ccc(O)cc3)N(CCc3ccccc3)C(=O)C2=O)N(CC2CCCCC2)C1=O	x	x	5	3	x
O=C(CSc1nnc(SCc2ccccc2)s1)N/N=C/c1ccc(C(=O)O)cc1	51*	20	14	-1	24
CC(C)Oc1cccc(C(=O)Nc2ccc(CN3CCOCC3)cc2)c1	-1	-12	10	1	6
Cc1sc2ncnc(SCC(=O)c3ccc4c(c3)OCCO4)c2c1-c1ccccc1	-7	-6	10	-5	0
O=S(=O)(Nc1ncccn1)c1ccc(NC(=S)Nc2ccc(Cl)cc2)cc1	-2	70*	39	1	0
Nc1[nH]n(-c2ccccc2)c(=O)c1N=Nc1ccc2c(c1)OCO2	52*	64*	52*	5	69*
Cc1nc(NNC(=O)c2ccc([N+](=O)[O-])cc2)cc(-c2ccccc2)n1	2	-12	17	4	0
C[C@@H]1CN([C@@H](C)CO)C(=O)c2cc(Br)cnc2O[C@H]1CN(C)Cc1cccc(C(=O)O)c1	x	x	8	1	x
Cc1nn(-c2ccccc2)c(N2CCCC2)c1/C=N/Nc1ccc(S(N)(=O)=O)cc1[N+](=O)[O-]	1	-23	48*	4	-6
CN1C=CC=C/C1=C1\SC(=S)N(c2ccccc2)C1=O	6	14	44*	-1	12
O=C1c2cccc3cc([N+](=O)[O-])cc(c23)C(=O)N1CCN1CCCC1	4	11	30	70*	10
O=C(NC1CCCCC1)C(c1ccccc1)N(Cc1ccco1)C(=O)c1csnn1 (stereo unspecified)	3	-13	3	1	-3
O=C(O)c1cc(N/N=C/C=C/c2ccccc2[N+](=O)[O-])ccc1Cl	52*	-11	24	6	37
Cn1ncc(Cl)c1C(=O)Nc1nc2ccc(Cl)cc2s1	-5	98*	-56	2	98*
CC(Nc1cc(N2CCNCC2)ccc1[N+](=O)[O-])c1ccccc1 (stereo unspecified)	-6	-3	35	4	-4
Cc1ccccc1C(=O)Nc1nnc(-c2ccco2)s1	44	54*	-197	1	73*
O=C(O)c1ccc(CSc2nnc(SCc3ccccc3)s2)cc1	3	-26	16	0	-2
Cc1ccc(OCCCC(=O)N(C)CC(=O)Nc2c(C)cccc2C)cc1	x	x	6	0	x
